Results taken from ChEMBL document CHEMBL1208768, “Synthesis, selective anti-Helicobacter pylori activity, and cytotoxicity of novel N-substituted-2-oxo-2H-1-benzopyran-3-carboxamides” (Bioorg Med Chem Lett, 2010).
Values after ≈ are worked out from the molar mass of the structure shown. Active and inactive are the calls of the source. The rule behind the calls is not given here.

Key:
[1] = tested on: [Candida] sake; test: Antifungal activity against Candida sake after 24 hrs by broth microdilution method; format: functional; details: Fermentozyma sake
In short: (§1)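 Candida isolates from respiratory-tract specimens, tested by NCCLS broth microdilution in Sabouraud dextrose broth. Serial compound dilutions inoculated to 10³/mL, with fungus-only and medium-only controls. Incubated 24 h at 37 °C. MIC was the lowest concentration with complete visible growth inhibition.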

[2] = tested on: Enterobacter; test: Antibacterial activity against Enterobacter after 18 to 22 hrs by broth microdilution method; format: functional
In short: (§2)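 Clinical respiratory-tract isolates from patients, subcultured for purity and identified conventionally. Broth microdilution per NCCLS in Mueller–Hinton II broth; each plate had growth controls (bacteria, no compound) and medium-only controls. Incubation 18–22 h at 35 °C. MIC taken as the lowest concentration giving complete growth inhibition by unaided eye.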

[3] = tested on: Escherichia coli; test: Antibacterial activity against Escherichia coli after 18 to 22 hrs by broth microdilution method; format: functional; in short: as §2
[4] = tested on: Proteus vulgaris; test: Antibacterial activity against Proteus vulgaris after 18 to 22 hrs by broth microdilution method; format: functional; in short: as §2
[5] = tested on: Pichia kudriavzevii; test: Antifungal activity against Candida krusei after 24 hrs by broth microdilution method; format: functional; in short: as §1
[6] = tested on: Staphylococcus aureus; test: Antibacterial activity against Staphylococcus aureus after 18 to 22 hrs by broth microdilution method; format: functional; in short: as §2
[7] = Solubility of the compound in DMSO at 0.0039 to 128 ug/mL; format: physicochemical
[8] = tested on: Klebsiella oxytoca; test: Antibacterial activity against Klebsiella oxytoca after 18 to 22 hrs by broth microdilution method; format: functional; in short: as §2
[9] = tested on: Citrobacter freundii; test: Antibacterial activity against Citrobacter freundii after 18 to 22 hrs by broth microdilution method; format: functional; in short: as §2
[10] = tested on: AGS; test: Antiinflammatory activity in human AGS cells assessed as inhibition of IL-8 production at 0.5 ug/mL after 24 hrs; format: functional, cell-based
In short: (§3)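 AGS gastric adenocarcinoma cells were grown in F-12K with 10% FBS. They were seeded at 1 × 10⁵/mL for 24 h, preincubated 1 h with compound at 5 or 0.5 µg/mL, then exposed to H. pylori.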

[11] = tested on: AGS; test: Antiinflammatory activity in human AGS cells assessed as inhibition of IL-8 production at 5 ug/mL after 24 hrs; format: functional, cell-based; in short: as §3
[12] = tested on: Staphylococcus haemolyticus; test: Antibacterial activity against Staphylococcus haemolyticus after 18 to 22 hrs by broth microdilution method; format: functional; in short: as §2
[13] = tested on: Candida albicans; test: Antifungal activity against Candida albicans after 24 hrs by broth microdilution method; format: functional; in short: as §1
[14] = tested on: Klebsiella pneumoniae; test: Antibacterial activity against Klebsiella pneumoniae after 18 to 22 hrs by broth microdilution method; format: functional; in short: as §2
[15] = tested on: Staphylococcus epidermidis; test: Antibacterial activity against Staphylococcus epidermidis after 18 to 22 hrs by broth microdilution method; format: functional; in short: as §2
[16] = tested on: Klebsiella aerogenes; test: Antibacterial activity against Enterobacter aerogenes after 18 to 22 hrs by broth microdilution method; format: functional; in short: as §2
[17] = tested on: Enterococcus faecalis; test: Antibacterial activity against Streptococcus faecalis after 18 to 22 hrs by broth microdilution method; format: functional; in short: as §2
[18] = tested on: Staphylococcus hominis; test: Antibacterial activity against Staphylococcus hominis after 18 to 22 hrs by broth microdilution method; format: functional; in short: as §2
[19] = Cytotoxicity against human EAhy926 cells assessed as cell survival at 5 ug/mL after 24 hrs by trypan blue exclusion assay; format: cell-based, EA.hy 926; details: read-out: Survival
In short: (§4)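 EAhy cells in DMEM (high glucose) with 10% FBS, at 1 × 10⁵/mL in exponential growth and 60–70% confluent, were exposed 24 h at 37 °C to compounds from DMSO stocks (final DMSO ≤0.5%). Controls were cells alone or with DMSO, and 1 mM sodium nitroprusside as positive control. Cells were scraped, mixed 1:1 with 0.4% Trypan blue and counted on a hemocytometer by two operators. Result given as % viable cells.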

[20] = tested on: Helicobacter pylori; test: Antibacterial activity against metronidazole-resistant Helicobacter pylori isolate 8 after 72 hrs by agar dilution method; format: functional; details: isolate 8, 72 h
In short: (§5)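 H. pylori clinical isolates (ATCC 43504 control each session) stored at -80 °C and subcultured twice on Columbia agar with 10% horse serum and 0.25% yeast extract. Suspensions of 0.5 McFarland were spotted by Steer's replicator at about 5 × 10⁵ CFU/spot onto agar with twofold compound dilutions. Plates were incubated 72 h at 37 °C in 10% CO₂. MIC was the lowest concentration without visible growth.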

[21] = Cytotoxicity against human EAhy926 cells assessed as cell survival at 0.5 ug/mL after 24 hrs by MTT assay; format: cell-based, EA.hy 926; details: read-out: Survival
[22] = tested on: Helicobacter pylori; test: Antibacterial activity against metronidazole-resistant Helicobacter pylori isolate 20 after 72 hrs by agar dilution method; format: functional; details: isolate 20, 72 h; in short: as §5
[23] = tested on: AGS (Homo sapiens); test: Cytotoxicity against human AGS cells assessed as cell survival at 50 ug/mL after 24 hrs by MTT assay
[24] = Cytotoxicity against human EAhy926 cells assessed as cell survival at 0.05 ug/mL after 24 hrs by trypan blue exclusion assay; format: cell-based, EA.hy 926; details: read-out: Survival; in short: as §4
[25] = Cytotoxicity against human EAhy926 cells assessed as cell survival at 5 ug/mL after 24 hrs by MTT assay; format: cell-based, EA.hy 926; details: read-out: Survival
[26] = tested on: Helicobacter pylori; test: Antibacterial activity against metronidazole-resistant Helicobacter pylori isolate 1 after 72 hrs by agar dilution method; format: functional; details: isolate 1, 72 h; in short: as §5
[27] = tested on: Helicobacter pylori; test: Antibacterial activity against metronidazole-resistant Helicobacter pylori NCTC 11637 after 72 hrs by agar dilution method; format: functional; details: NCTC 11637, 72 h; in short: as §5
[28] = Cytotoxicity against human EAhy926 cells assessed as cell survival at 0.5 ug/mL after 24 hrs by trypan blue exclusion assay; format: cell-based, EA.hy 926; details: read-out: Survival; in short: as §4
[29] = tested on: Helicobacter pylori; test: Antibacterial activity against Helicobacter pylori ATCC 43504 clinical isolates after 72 hrs by agar dilution method; format: functional; details: ATCC 43504, 72 h
In short: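 Agar dilution per NCCLS. Twenty clinical strains from duodenal ulcer or gastritis patients, with ATCC 43504 as control in each session, were subcultured twice on Columbia agar plus 10% horse serum and 0.25% yeast extract (72 h, 37 °C, 10% CO₂). Inoculum of 0.5 McFarland in Wilkins Chalgren broth, about 5 × 10⁵ CFU/spot by Steer's replicator. Plates held twofold compound dilutions down to 0.0039 µg/mL and were incubated 72 h at 37 °C, 10% CO₂. MIC was the lowest concentration inhibiting visible growth.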

[30] = Cytotoxicity against human EAhy926 cells assessed as cell survival at 50 ug/mL after 24 hrs by trypan blue exclusion assay; format: cell-based, EA.hy 926; details: read-out: Survival; in short: as §4
[31] = tested on: Helicobacter pylori; test: Antibacterial activity against metronidazole-resistant Helicobacter pylori isolate 18 after 72 hrs by agar dilution method; format: functional; details: isolate 18, 72 h; in short: as §5

SMILES	MIC [1] [µg/mL]	MIC [2] [µg/mL]	MIC [3] [µg/mL]	MIC [4] [µg/mL]	MIC [5] [µg/mL]	MIC [6] [µg/mL]	solubility [7]	MIC [8] [µg/mL]	MIC [9] [µg/mL]	inhibition [10]	inhibition [11]	MIC [12] [µg/mL]	MIC [13] [µg/mL]	MIC [14] [µg/mL]	MIC [15] [µg/mL]	MIC [16] [µg/mL]	MIC [17] [µg/mL]	MIC [18] [µg/mL]	viability at 24 h, 5 ug/mL [19] [%]	MIC [20] [µg/mL]	other results
CCOC(=O)c1ccc(NC(=O)c2cc3ccc(OC)cc3oc2=O)cc1	> 128	> 128	> 128	> 128	> 128	> 128	Insoluble	> 128	> 128	inactive	inactive	> 128	> 128	> 128	> 128	> 128	> 128	> 128			
CCOC(=O)c1ccc(NC(=O)c2cc3ccc(O)cc3oc2=O)cc1	> 128	> 128	> 128	> 128	> 128	> 128		> 128	> 128	inactive	inactive	> 128	> 128	> 128	> 128	> 128	> 128	> 128	92	4 (≈ 11.3 µM)	viability at 24 h, 0.5 ug/mL [21]: 99%; MIC [22]: 2 µg/mL (≈ 5.66 µM); viability at 24 h, 50 ug/mL [23]: 78%; viability at 24 h, 0.05 ug/mL [24]: 96%; viability at 24 h, 5 ug/mL [25]: 82%; MIC [26]: 8 µg/mL (≈ 22.6 µM); MIC [27]: 8 µg/mL (≈ 22.6 µM); viability at 24 h, 0.5 ug/mL [28]: 95%; MIC50 [29]: 8 µg/mL (≈ 22.6 µM); MIC90 [29]: 8 µg/mL (≈ 22.6 µM); viability at 24 h, 50 ug/mL [30]: 64%; MIC [31]: 8 µg/mL (≈ 22.6 µM)
CCOC(=O)c1ccc(NC(=O)c2cc3cc([N+](=O)[O-])ccc3oc2=O)cc1	> 128	> 128	> 128	> 128	> 128	> 128	Insoluble	> 128	> 128	inactive	inactive	> 128	> 128	> 128	> 128	> 128	> 128	> 128			
Cc1ccc2oc(=O)c(C(=O)Nc3ccc(C(=O)O)cc3)cc2c1	> 128	> 128	> 128	> 128	> 128	> 128	Insoluble	> 128	> 128	inactive	inactive	> 128	> 128	> 128	> 128	> 128	> 128	> 128			
CCOC(=O)c1ccc(NC(=O)c2cc3cc(OC)ccc3oc2=O)cc1	> 128	> 128	> 128	> 128	> 128	> 128		> 128	> 128	inactive	inactive	> 128	> 128	> 128	> 128	> 128	> 128	> 128	42	4 (≈ 10.9 µM)	viability at 24 h, 0.5 ug/mL [21]: 98%; MIC [22]: 4 µg/mL (≈ 10.9 µM); viability at 24 h, 50 ug/mL [23]: 41%; viability at 24 h, 0.05 ug/mL [24]: 72%; viability at 24 h, 5 ug/mL [25]: 58%; MIC [26]: 8 µg/mL (≈ 21.8 µM); MIC [27]: 4 µg/mL (≈ 10.9 µM); viability at 24 h, 0.5 ug/mL [28]: 67%; MIC50 [29]: 4 µg/mL (≈ 10.9 µM); MIC90 [29]: 8 µg/mL (≈ 21.8 µM); viability at 24 h, 50 ug/mL [30]: 36%; MIC [31]: 4 µg/mL (≈ 10.9 µM)
CCOC(=O)c1ccc(NC(=O)c2cc3cc(Br)cc(Cl)c3oc2=O)cc1	> 128	> 128	> 128	> 128	> 128	> 128		> 128	> 128	inactive	inactive	> 128	> 128	> 128	> 128	> 128	> 128	> 128	71	4 (≈ 8.88 µM)	viability at 24 h, 0.5 ug/mL [21]: 98%; MIC [22]: 8 µg/mL (≈ 17.8 µM); viability at 24 h, 50 ug/mL [23]: 64%; viability at 24 h, 0.05 ug/mL [24]: 94%; viability at 24 h, 5 ug/mL [25]: 75%; MIC [26]: 8 µg/mL (≈ 17.8 µM); MIC [27]: 16 µg/mL (≈ 35.5 µM); viability at 24 h, 0.5 ug/mL [28]: 86%; MIC50 [29]: 8 µg/mL (≈ 17.8 µM); MIC90 [29]: 16 µg/mL (≈ 35.5 µM); viability at 24 h, 50 ug/mL [30]: 58%; MIC [31]: 8 µg/mL (≈ 17.8 µM)
